# According to ChEMBL document CHEMBL1122898, “Antiulcer agents. 1. Gastric antisecretory and cytoprotective properties of substituted imidazo[1,2-a]pyridines” (1985):
# Key:
# Format in all cases: functional
# Rattus norvegicus [1] = experiment: Gastric antisecretory activity in the pylorus-ligated rat and the reduction in acid output was measured after 4 hr by intraperitoneal (ip) administration of 40 mg/kg dose.
# Summary of the method: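 Male Charles River CD rats, 150–200 g, fasted 24 h. Pylorus ligated under Brevital anesthesia. 40 mg/kg given ip in 2.5% Tween 80 at ligation. Stomach contents collected at 4 h and titrated with 0.1 N NaOH to pH 7.0. % inhibition from mean AO, 6 treated vs 8 control rats. Student's t test.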
# Canis familiaris [2] = experiment: Inhibition of histamine stimulated gastric acid secretion in adult mongrel dogs at dose 5 mg/kg given intravenously; conditions: Canis lupus familiaris, Stomach, route intravenous
# Summary of the method: (§1)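 Dogs with Heidenhain pouches, 12–18 kg, fasted 18 h. Compound given iv in 3 mL or by gavage in 5 mL of 0.4% methylcellulose/saline, 1 h after infusion start. 30-min collections titrated. Summed 3-h AO against the same dog's control AO gives % inhibition. Usually one dog per compound.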
# Rattus norvegicus [3] = species: Rattus norvegicus; experiment: Oral gastric cytoprotective activity in the rat against ethanol-induced lesions; conditions: Stomach
# Summary of the method: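 Rats fasted and water-deprived for 20 h. Compound given orally, 1–30 mg/kg in 0.4% methylcellulose/saline, 30 min before 1 mL absolute ethanol po. Killed 1 h after ethanol. Linear hemorrhagic lesion lengths totalled per stomach, expressed as group mean. ED50 by linear regression.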
# Canis familiaris [4] = experiment: Inhibition of histamine stimulated gastric acid secretion in adult mongrel dogs at dose 2 mg/kg given intravenously; conditions: Canis lupus familiaris, Stomach, route intravenous; summary of the method: as §1
# Canis familiaris [5] = experiment: Inhibition of histamine stimulated gastric acid secretion in adult mongrel dogs at dose 8 mg/kg given orally; conditions: Canis lupus familiaris, Stomach, route oral; summary of the method: as §1
Compound,inhibition in vivo at 40 mg/kg (Rattus norvegicus [1]),inhibition in vivo at 5 mg/kg (Canis familiaris [2]),ED50 (Rattus norvegicus [3]),inhibition in vivo at 2 mg/kg (Canis familiaris [4]),inhibition in vivo at 8 mg/kg (Canis familiaris [5])
Cc1nc2c([S+]([O-])Cc3ccccc3)cccn2c1CC#N (stereo not given),37%,26%,5 mg/kg,–,–
C/N=C(/S)Cc1c(C)nc2c(OCc3ccccc3)cccn12,7%,0%,–,–,–
Cc1nc2c(OCc3ccccc3)cccn2c1C(N)=O,42%,2%,–,–,–
Cc1nc2c(OCc3cccnc3)cccn2c1CC#N,46%,8%,7.4 mg/kg,–,–
Cc1nc2c(C[S+]([O-])c3ccccc3)cccn2c1C (stereo not given),42%,–,–,0%,–
Cc1nc2c(OCc3ccccn3)cccn2c1CC#N,56%,29%,2.4 mg/kg,–,–
Cc1nc2cc(CCc3ccccc3)ccn2c1CC#N,11%,–,3 mg/kg,26%,–
CC(=O)c1c(C)nc2c(OCc3ccccc3)cccn12,57%,9%,–,–,–
Cc1nc2c(OCc3ccccc3)cccn2c1C[S+](C)[O-] (stereo not given),0%,18%,–,–,–
Cc1nc2c(S(=O)(=O)Cc3ccccc3)cccn2c1CC#N,9%,6%,16 mg/kg,–,–
CCSCc1c(C)nc2c(OCc3ccccc3)cccn12,36%,0%,–,–,–
Cc1nc2ccc(CCc3ccccc3)cn2c1CC#N,8%,0%,2.7 mg/kg,–,–
Cc1nc2c(OCc3ccccc3)cccn2c1CC(=O)O,12%,24%,–,–,–
Cc1nc2c(OCc3ccncc3)cccn2c1CC#N,51%,36%,2.6 mg/kg,–,–
Cc1nc2c(OCc3ccccc3)cccn2c1Br,26%,63%,–,–,0%
CCOCc1c(C)nc2c(OCc3ccccc3)cccn12,84%,35%,–,–,0%
Cc1nc2c(OCc3ccccc3)cccn2c1CC(=N)N,79%,0%,–,–,–
Cc1nc2c(SCc3ccccc3)cccn2c1CC#N,22%,89%,7 mg/kg,–,2%
CNC(=O)Cc1c(C)nc2c(OCc3ccccc3)cccn12,24%,14%,–,–,–
Cc1nc2c(OCc3ccc(S(C)(=O)=O)cc3)cccn2c1CC#N,2%,–,–,–,–
Cc1nc2c(OCc3ccccc3)cccn2c1CC(=S)N(C)C,21%,0%,–,–,–
Cc1nc2c(Oc3ccccc3)cccn2c1CC#N,24%,0%,3.4 mg/kg,–,–

Compound,inhibition in vivo at 40 mg/kg (Rattus norvegicus [1]),inhibition in vivo at 5 mg/kg (Canis familiaris [2]),ED50 (Rattus norvegicus [3]),inhibition in vivo at 2 mg/kg (Canis familiaris [4]),inhibition in vivo at 8 mg/kg (Canis familiaris [5])
CCc1c(C)nc2c(OCc3ccccc3)cccn12,–,–,2 mg/kg,37%,–
c1ccc(COc2cccn3c4c(nc23)CCCC4)cc1,–,–,–,24%,28%
Cc1nc2c(OCc3ccccc3)cccn2c1C(C)(C)C#N,57%,0%,12.3 mg/kg,–,–
Cc1nc2c(OCc3ccccc3)cccn2c1CCC#N,40%,20%,1.5 mg/kg,–,–
Cc1nc2c(OCc3ccccc3)cccn2c1Cl,93%,37%,–,–,43%
CSCc1c(C)nc2c(OCc3ccccc3)cccn12,29%,8%,–,–,–
Cc1nc2c(OCc3ccccc3)cccn2c1COC(=O)c1cccnc1,87%,88%,–,–,0%
Cc1nc2c(OCc3cccc(C(F)(F)F)c3)cccn2c1CC#N,61%,30%,6.5 mg/kg,–,38%
Cc1nc2c(OCc3ccoc3)cccn2c1CC#N,99%,60%,1.4 mg/kg,–,42%
Cc1nc2c(O)cccn2c1CC#N,0%,0%,–,–,–
COCc1c(C)nc2c(OCc3ccccc3)cccn12,99%,29%,–,–,37%
c1ccc(COc2cccn3c4c(nc23)CCC4)cc1,26%,0%,–,–,–
CCOC(=O)c1c(C)nc2c(OCc3ccccc3)cccn12,22%,–,–,–,–
COC(=O)Cc1c(C)nc2c(OCc3ccccc3)cccn12,23%,16%,–,–,–
Cc1nc2c(OCc3ccccc3)cccn2c1CC1=NCCN1,69%,–,–,–,–
CCCCC(=O)OCc1c(C)nc2c(OCc3ccccc3)cccn12,45%,96%,–,–,13%
N#CCc1c(C(F)(F)F)nc2c(OCc3ccccc3)cccn12,0%,0%,–,–,–
Cc1nc2c(OCc3ccccc3)cccn2c1CS(C)(=O)=O,61%,0%,–,–,–
Cc1nc2c(OCc3cccc4ccccc34)cccn2c1CC#N,0%,78%,9.8 mg/kg,–,15%
Cc1nc2c(OCCCc3ccccc3)cccn2c1CC#N,64%,80%,4.3 mg/kg,–,8%
Cc1nc2c(OCc3ccccc3)cccn2c1COC(=O)N(C)C,75%,23%,–,–,49%
